Laboratory results: BindingDB's records for doi:10.1021/jm048999e (2005)

Biological target: T1, 5-hydroxytryptamine receptor 1A (Rattus norvegicus, UniProt P19327)
T1 sequence (P19327 whole entry): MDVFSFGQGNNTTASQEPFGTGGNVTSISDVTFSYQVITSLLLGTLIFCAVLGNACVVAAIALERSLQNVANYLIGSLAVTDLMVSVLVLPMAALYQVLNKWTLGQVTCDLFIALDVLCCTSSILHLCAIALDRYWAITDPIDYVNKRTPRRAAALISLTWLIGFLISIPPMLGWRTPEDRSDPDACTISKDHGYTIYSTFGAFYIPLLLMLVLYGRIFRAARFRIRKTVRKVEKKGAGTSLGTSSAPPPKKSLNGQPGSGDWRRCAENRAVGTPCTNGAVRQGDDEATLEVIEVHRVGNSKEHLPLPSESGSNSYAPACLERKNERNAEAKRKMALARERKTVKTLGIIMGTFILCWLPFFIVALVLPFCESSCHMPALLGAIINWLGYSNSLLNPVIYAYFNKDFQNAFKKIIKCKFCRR
Experiment: In vitro inhibition of [3H]8-OH-DPAT binding to 5-hydroxytryptamine 1A receptor in rat cerebral cortex membranes
Outline: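 Rat cerebral cortex membranes (about 1 mg protein) incubated 15 min at 37 °C with 0.6 nM [3H]-8-OH-DPAT in 50 mM Tris-HCl, pH 7.4, containing 10 nM clonidine and 30 nM prazosin. Nonspecific binding with 10 µM 5-HT. Compounds screened at 10^-6 M; curves run if displacement exceeded 55%. Filtration, scintillation counting, triplicates, 2-4 experiments; Ki by Cheng-Prusoff.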

Ki: 10.4 nM
SMILES: O=c1n(CN2CCN(c3cccc4ccccc34)CC2)c(O)c2n1CCC2 [2-(4-Naphthalen-1-yl-piperazin-1-ylmethyl)-tetrahydro-pyrrolo[1,2-c]imidazole-1,3-dione]
